Assay results reported in ChEMBL document CHEMBL4229555, “Design, synthesis and structure-activity relationship study of novel naphthoindolizine and indolizinoquinoline-5,12-dione derivatives as IDO1 inhibitors” (Bioorg Med Chem, 2018).

Legend:
[1] = biological target: T1, Tryptophan 2,3-dioxygenase (Homo sapiens, UniProt P48775); assay: Inhibition of recombinant TDO (unknown origin) assessed as reduction in N-formylkynurenine formation using L-Tryptophan as substrate after 75 mins by UV absorption method
Summary of the method: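 Recombinant TDO reaction at room temperature in TDO assay buffer with 200 μM L-tryptophan and inhibitor, incubated 75 min; N-formylkynurenine measured by UV absorbance at 321 nm. Blank used buffer in place of enzyme. IC50 from nonlinear regression with normalized dose-response fit.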
Target sequence in this assay (P48775 whole entry): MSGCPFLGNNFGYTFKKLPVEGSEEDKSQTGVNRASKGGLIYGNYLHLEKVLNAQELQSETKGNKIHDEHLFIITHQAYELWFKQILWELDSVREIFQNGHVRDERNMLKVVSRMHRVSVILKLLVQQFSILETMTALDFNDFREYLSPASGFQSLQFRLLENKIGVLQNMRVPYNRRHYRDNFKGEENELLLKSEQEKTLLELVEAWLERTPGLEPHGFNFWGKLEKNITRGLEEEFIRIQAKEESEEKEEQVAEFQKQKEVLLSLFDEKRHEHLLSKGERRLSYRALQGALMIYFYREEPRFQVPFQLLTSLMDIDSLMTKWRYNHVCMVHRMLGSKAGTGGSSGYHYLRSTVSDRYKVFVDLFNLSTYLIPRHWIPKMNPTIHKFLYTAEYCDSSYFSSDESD

[2] = biological target: T2, Indoleamine 2,3-dioxygenase 1 (Homo sapiens, UniProt P14902); assay: Inhibition of IDO1 (unknown origin) assessed as reduction in N'-formlylkynurenine formation using D-Tryptophan as substrate in presence of ascorbate and methylene blue; conditions: in the assay text read “ascorbate” for “aspartate”
Summary of the method: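 Room-temperature reaction: 20 nM IDO, 2 mM D-Trp, 20 mM ascorbate, 3.5 μM methylene blue, 0.2 mg/mL catalase in 50 mM potassium phosphate pH 6.5. Initial rates tracked continuously by absorbance rise at 321 nm (N'-formylkynurenine); IC50 by nonlinear regression, normalized dose-response fit.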
Target sequence in this assay (P14902 whole entry): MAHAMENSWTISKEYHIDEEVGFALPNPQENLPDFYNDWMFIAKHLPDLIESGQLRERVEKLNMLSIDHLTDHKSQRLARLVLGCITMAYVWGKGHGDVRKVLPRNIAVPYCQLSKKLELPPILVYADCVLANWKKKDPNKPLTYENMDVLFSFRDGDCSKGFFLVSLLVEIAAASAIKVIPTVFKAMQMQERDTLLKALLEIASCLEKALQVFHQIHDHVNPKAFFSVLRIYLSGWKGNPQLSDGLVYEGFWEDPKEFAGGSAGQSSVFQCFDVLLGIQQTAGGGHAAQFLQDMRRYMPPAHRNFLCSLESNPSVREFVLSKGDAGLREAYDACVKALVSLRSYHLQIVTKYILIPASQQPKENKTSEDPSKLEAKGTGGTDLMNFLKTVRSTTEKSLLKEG

[3] = biological target: T2, Indoleamine 2,3-dioxygenase 1; assay: Inhibition of IDO1 (unknown origin) assessed as reduction in N'-formlylkynurenine formation at 1 uM using D-Tryptophan as substrate in presence of ascorbate and methylene blue relative to control
Target sequence in this assay (P14902 whole entry, looked up): as the sequence (P14902 whole entry) above

[4] = biological target: T1, Tryptophan 2,3-dioxygenase; assay: Inhibition of recombinant TDO (unknown origin) assessed as reduction in N-formylkynurenine formation at 10 uM using L-Tryptophan as substrate after 75 mins by UV absorption method relative to control
Summary of the method: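 Room-temperature UV assay: recombinant TDO with 200 μM L-tryptophan in TDO assay buffer plus inhibitor, 75 min incubation, then absorbance at 321 nm for N-formylkynurenine. Buffer substituted for TDO as blank.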
Target sequence in this assay (P48775 whole entry, looked up): as the sequence (P48775 whole entry) above

[5] = biological target: T2, Indoleamine 2,3-dioxygenase 1; assay: Inhibition of IFN-gamma-stimulated IDO1 in human HeLa cells at 1 uM after 24 hrs by Ehrlich's reagent based assay relative to control; type: cell-based
Summary of the method: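 IFN-γ (100 ng/mL, 24 h) induction of IDO1 in HeLa cells plated at 40,000/well after 24 h adherence; inhibitor in DMSO, 24 h incubation. Reaction ended with 30% TCA, heated 30 min at 50 °C, centrifuged, supernatant reacted with Ehrlich reagent 10 min at room temperature; read at 490 nm.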
Target sequence in this assay (P14902 whole entry, looked up): as the sequence (P14902 whole entry) above

[6] = biological target: T2, Indoleamine 2,3-dioxygenase 1; assay: Inhibition of IFN-gamma-stimulated IDO1 in human HeLa cells after 24 hrs by Ehrlich's reagent based assay; type: cell-based
Summary of the method: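 HeLa cells (40,000/well) adhered 24 h, stimulated with 100 ng/mL human recombinant IFN-γ for 24 h, then given inhibitor in DMSO from 10 μM top dose, 3-fold dilutions to 0.1 μM, for 24 h. Stopped with 30% TCA, 30 min at 50 °C, centrifuged; supernatant mixed with Ehrlich reagent 10 min at room temperature, absorbance at 490 nm.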
Target sequence in this assay (P14902 whole entry): as above

HeLa = assay: Cytotoxicity against human HeLa cells after 48 hrs by MTT assay; type: functional, cell-based
Summary of the method: (§1)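 Cells seeded at 3-4 × 10^3 per well and incubated overnight, then exposed to compounds added from 10 mM DMSO stock for 48 h; 1% DMSO as negative control.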

HEK-293T = assay: Cytotoxicity against HEK293T cells after 48 hrs by MTT assay; type: cell-based; conditions: Homo sapiens; summary of the method: as §1
MCF7 = assay: Cytotoxicity against human MCF7 cells after 48 hrs by MTT assay; type: functional, cell-based; conditions: MCF7, 48 h; summary of the method: as §1

IC50 [2] [nM]	inhibition [3] [%]	inhibition [5] [%]	SMILES	further results
361	68		O=C1c2cccnc2C(=O)c2c1c(C(=O)Nc1ccccc1)c1ccccn21	IC50 [1]: 7.3 µM
	56		O=C1c2ncccc2C(=O)c2c1c(Cc1ccccc1)c1ccccn21	
288	70		O=C1c2cccnc2C(=O)c2c1c(C(=O)O)c1ccccn21	inhibition [4]: 28%
427	74		Cc1ccccc1NC(=O)c1c2c(n3ccccc13)C(=O)c1ncccc1C2=O	IC50 [1]: > 100 µM
	35		CCOC(=O)c1c2c(n3ccccc13)C(=O)c1ncccc1C2=O	
1190	58		O=C1c2ncccc2C(=O)c2c1c(C(=O)O)c1ccccn21	
148	74.5	9	O=C(O)c1cccc(NC(=O)c2c3c(n4ccccc24)C(=O)c2ncccc2C3=O)c1	IC50 [1]: 41.6 µM
50	72.5	42	CSc1ccn2c3c(c(C(=O)NCCN(C)C)c2c1)C(=O)c1cccnc1C3=O	IC50 [6]: 1080 nM
448	69		COC(=O)c1c2c(n3ccccc13)C(=O)c1cccnc1C2=O	
			COc1cccc2c1C(=O)c1c(O)c3c(c(O)c1C2=O)C[C@@](O)(C(=O)CO)C[C@@H]3O[C@H]1C[C@H](N)[C@H](O)[C@H](C)O1 [DOXORUBICIN]	IC50 (HeLa): 660 nM; IC50 (HEK-293T): 1130 nM
	60		O=C1c2c(O)cccc2C(=O)c2c1c(C(=O)O)c1ccccn21	
977	61		CCOC(=O)c1c2c(n3ccccc13)C(=O)c1cccnc1C2=O	inhibition [4]: 14%
23	74.5	22	NC(=S)NNC(=O)c1c2c(n3ccccc13)C(=O)c1ncccc1C2=O	IC50 [1]: 1.2 µM; IC50 (HeLa): > 20000 nM; IC50 (MCF7): > 20 µM; IC50 (HEK-293T): > 20000 nM
	15		O=C1c2ccccc2C(=O)c2c1c(C(=O)NCCCO)c1ccccn21	
438	65		COC(=O)c1c2c(n3ccccc13)C(=O)c1ncccc1C2=O	
420	67		O=C1c2ncccc2C(=O)c2c1c(C(=O)O)c1cc(I)ccn21	
	29		CN(C)CCNC(=O)c1c2c(n3ccccc13)C(=O)c1cccc(O)c1C2=O	
	24		CN(C)CCCNC(=O)c1c2c(n3ccccc13)C(=O)c1ccccc1C2=O	
188	77	81	CN(C)CCNC(=O)c1c2c(n3ccccc13)C(=O)c1cccnc1C2=O	IC50 [1]: 7.15 µM; IC50 [6]: 1240 nM; inhibition [4]: 88%
119	62	25	O=C1c2ncccc2C(=O)c2c1c(C(=O)Nc1ccccc1)c1ccccn21	IC50 [1]: > 100 µM

IC50 [2] [nM]	inhibition [3] [%]	inhibition [5] [%]	SMILES	further results
	22		O=C1c2ccccc2C(=O)c2c1c(C(=O)NCCO)c1ccccn21	
	13		CC(C)OC(=O)c1c2c(n3ccccc13)C(=O)c1ccccc1C2=O	
127	78	43	CN(C)CCNC(=O)c1c2c(n3ccccc13)C(=O)c1ncccc1C2=O	IC50 [1]: 3.35 µM; IC50 [6]: 738 nM; inhibition [4]: 91%
	34		O=C1c2ncccc2C(=O)c2c1c(C(=O)Nc1cccc(Cl)c1)c1ccccn21	
156	77	24	COC(=O)c1c2c(n3ccccc13)C(=O)c1ccccc1C2=O	inhibition [4]: 40%
	47		COc1ccn2c3c(c(C(=O)O)c2c1)C(=O)c1ncccc1C3=O	
39	80.5	77	CSc1ccn2c3c(c(C(=O)NCCN(C)C)c2c1)C(=O)c1ncccc1C3=O	IC50 [6]: 372 nM
134	64	38	Cc1ccccc1NC(=O)c1c2c(n3ccccc13)C(=O)c1cccnc1C2=O	IC50 [1]: > 100 µM; IC50 [6]: 2660 nM
117	67	12	O=C1c2cccnc2C(=O)c2c1c(C(=O)O)c1cc(I)ccn21	
332	68		CCOC(=O)c1c2c(n3ccccc13)C(=O)c1ccccc1C2=O	
390	71.5		O=C(O)c1cccc(NC(=O)c2c3c(n4ccccc24)C(=O)c2cccnc2C3=O)c1	IC50 [1]: > 100 µM
299	69		COc1ccn2c3c(c(C(=O)O)c2c1)C(=O)c1cccnc1C3=O	
	54		Cc1ccn2c3c(c(C(=O)O)c2c1)C(=O)c1ncccc1C3=O	
	34		O=C1c2cccnc2C(=O)c2c1c(Cc1ccccc1)c1ccccn21	
	29.5		O=C1c2cccnc2C(=O)c2c1c(C(=O)Nc1cccc(Cl)c1)c1ccccn21	
73		96	NS(=O)(=O)NCCNC1=NON/C1=C(/NO)Nc1ccc(F)c(Br)c1	IC50 [6]: 7 nM
394	70		Cc1ccn2c3c(c(C(=O)O)c2c1)C(=O)c1cccnc1C3=O	
87	77	12	COC(=O)c1c2c(n3ccccc13)C(=O)c1cccc(O)c1C2=O	
714	61		O=C1c2ccccc2C(=O)c2c1c(C(=O)O)c1ccccn21	
	27		CN(C)CCNC(=O)c1c2c(n3ccccc13)C(=O)c1ccccc1C2=O	
